Results on 27 molecules are retold here after ChEMBL document CHEMBL4196180, “Semisynthesis of ω-Hydroxyalkylcarbonate Derivatives of Hydroxytyrosol as Antitrypanosome Agents” (J Nat Prod, 2018).

In data set [1] the test system is Trypanosoma brucei brucei. As to the kind of experiment: Anti-parasitic activity against Trypanosoma brucei brucei 427 infected in human MRC5 cells assessed as reduction in parasite proliferation after 72 hrs by Alamar blue assay. Type of data set: functional, organism-based. The settings on record: Trypanosoma brucei, 427, 72 h; in the assay text read “bloodstream forms” for “infected in human MRC5 cells”. Summed up:
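Bloodstream-form T. brucei brucei single-marker S427 (S16), grown in HMI-9 with 10% hiFBS at 37 °C, 5% CO2. Parasites seeded at 1 × 10^4 BSF/mL with increasing compound concentrations for 72 h at 37 °C, 5% CO2. Proliferation read by alamarBlue fluorescence (ex 550/em 590 nm); IC50 = 50% inhibition of parasite growth.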

Data set [2] deals with Trypanosoma brucei brucei. Put plainly: Potency index, ratio of hydroxytyrosol IC50 to compound IC50 for Trypanosoma brucei brucei 427 […]. Type of data set: functional. Summed up:
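Activity gain calculated as IC50 of hydroxytyrosol against bloodstream-form T. brucei divided by IC50 of the derivative. Both come from the 72 h alamarBlue assay.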

A further data set relates to MRC5. Put plainly: Cytotoxicity against human MRC5 cells assessed as inhibition of cell growth after 72 hrs by MTT assay. The settings on record: MRC5, 72 h. Format: cell-based. Summed up: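 MRC-5 lung fibroblasts kept in low-glucose DMEM with 10% hiFBS and penicillin/streptomycin at 37 °C, 5% CO2, 100% humidity. Cells trypsinized (0.25%), seeded at 5000 cells/well with increasing compound concentrations, incubated 72 h at 37 °C. MTT colorimetric read-out; IC50 = concentration inhibiting growth 50% vs untreated cells.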
(In general: Tetrazolium dyes change colour on reduction, which living cells bring about.)

The nature of data set [3]: Selectivity index, ratio of IC50 for MRC5 cells to IC50 for Trypanosoma brucei brucei 427 […]. Format: toxicity, cell-based. The settings on record: read-out: Ratio IC50.
Data set [4] deals with Trypanosoma brucei brucei. As to the kind of experiment: Anti-parasitic activity against Trypanosoma brucei brucei 427 bloodstream forms assessed as reduction in parasite proliferation after 72 hrs by Alamar blue assay. The settings on record: Trypanosoma brucei, 427, 72 h. (In general: The colour change of resazurin is a common sign of viable cells or microbes.)

A word on the IC50: it is the point on the concentration scale where inhibition reaches its midpoint.

Each structure is given as a SMILES string. Bounds are passed on as bounds.

Turning to `O=C(OCCCCCCOC(=O)OCCc1ccc(OCc2ccccc2)c(OCc2ccccc2)c1)OCCc1ccc(OCc2ccccc2)c(OCc2ccccc2)c1`, the IC50 in data set [1] amounted to 8.1 µM. In addition, the “Ratio IC50” value in data set [2] came out at 5.9.

As to `O=C(OCCCCCCCCO)OCCc1ccc(O)c(O)c1`, the 50% inhibitory concentration (IC50) in the data set on MRC5 was over 50 µM; in data set [4] it was 1.5 µM. Further, the selectivity ratio in data set [3] was over 35. In addition, in data set [2], the “Ratio IC50” value is listed as 32.8.

`O=C(OCCc1ccc(O)c(O)c1)OCCc1ccc(O)c(O)c1`: the IC50 was 1.3 µM in data set [1] and over 50 µM in the data set with MRC5. Moreover, the selectivity ratio in data set [3] was over 39. Also, the “Ratio IC50” value in data set [2] is 37.1.

Regarding `CCCCCCCCCCCCOC(=O)OCCc1ccc(OCc2ccccc2)c(OCc2ccccc2)c1`, in data set [1], the half-inhibitory concentration (IC50) was over 10 µM.

With `CCCCOC(=O)OCCc1ccc(O)c(O)c1`, in data set [1], the IC50 came out at 7.2 µM. Moreover, in data set [2], the “Ratio IC50” value came out at 6.6.

Regarding `CCCCCCCCCCCCOC(=O)OCCc1ccc(O)c(O)c1`, the figures for the IC50 (in data set [1]; in the data set on MRC5) were 1.1 µM and 12.4 µM, respectively. For the same molecule, in data set [3], the selectivity ratio turned out to be 12. The “Ratio IC50” value in data set [2] is 44.4.

Turning to `O=C(OCCO)OCCc1ccc(OCc2ccccc2)c(OCc2ccccc2)c1`, in data set [1], the IC50 amounted to 9.4 µM. Besides, the “Ratio IC50” value in data set [2] turned out to be 5.

As to `CCCCCCOC(=O)OCCc1ccc(O)c(O)c1`, the results for the IC50 (in data set [1]; in the data set on MRC5) were 0.2 µM and 11.2 µM, respectively. The selectivity ratio in data set [3] came out at 62. The “Ratio IC50” value in data set [2] is listed as 263.9.

Take `O=C(OCCCCCCO)OCCc1ccc(OCc2ccccc2)c(OCc2ccccc2)c1`: the half-maximal inhibitory concentration (IC50) is 4.1 µM in data set [1] and over 50 µM with MRC5. In addition, in data set [3], the selectivity ratio was over 12. Further, in data set [2], the “Ratio IC50” value was found to be 11.6.

For `O=C(OCCCCOC(=O)OCCc1ccc(OCc2ccccc2)c(OCc2ccccc2)c1)OCCc1ccc(OCc2ccccc2)c(OCc2ccccc2)c1`, the IC50 in data set [1] is over 10 µM.

As to `O=C(OCCc1ccc(OCc2ccccc2)c(OCc2ccccc2)c1)OCCc1ccc(OCc2ccccc2)c(OCc2ccccc2)c1`, the IC50 in data set [1] was over 10 µM.

On to `CCCCCCCCCCCCCCCCOC(=O)OCCc1ccc(O)c(O)c1`, for which, in data set [1], the 50% inhibitory concentration (IC50) stood at 6.2 µM. Besides, the “Ratio IC50” value in data set [2] came out at 7.7.

Turning to `O=C(OCCOC(=O)OCCc1ccc(OCc2ccccc2)c(OCc2ccccc2)c1)OCCc1ccc(OCc2ccccc2)c(OCc2ccccc2)c1`, the “Ratio IC50” value in data set [2] is reported as 8.4. Moreover, the IC50 in data set [4] was found to be 5.7 µM.

Regarding `O=C(OCCCCCCO)OCCc1ccc(O)c(O)c1`, the results for the IC50 (in data set [1]; in the data set on MRC5) were 4.1 µM and over 50 µM, respectively. Besides, in data set [3], the selectivity ratio is over 12. In addition, the “Ratio IC50” value in data set [2] was 11.6.

In the case of `CCOC(=O)OCCc1ccc(O)c(O)c1`, the IC50 is 1.4 µM in data set [1] and 34.5 µM in the data set with MRC5. For the same molecule, the selectivity ratio in data set [3] came out at 25. In addition, the “Ratio IC50” value in data set [2] turned out to be 33.7.

Turning to `O=C(OCCCCCCCCOC(=O)OCCc1ccc(O)c(O)c1)OCCc1ccc(O)c(O)c1`, the IC50 in data set [1] is 1 µM; in the data set on MRC5, over 50 µM. In data set [3], the selectivity ratio was over 50. The “Ratio IC50” value in data set [2] turned out to be 47.5.

For the molecule `O=C(OCCO)OCCc1ccc(O)c(O)c1`, the half-maximal inhibitory concentration (IC50) in data set [1] was determined as 6.4 µM. In data set [2], the “Ratio IC50” value worked out at 7.4.

For `O=C(OCCCCCCCCO)OCCc1ccc(OCc2ccccc2)c(OCc2ccccc2)c1`, the “Ratio IC50” value in data set [2] came out at 8.3. The IC50 in data set [4] turned out to be 5.7 µM.

Take `O=C(OCCCCOC(=O)OCCc1ccc(O)c(O)c1)OCCc1ccc(O)c(O)c1`: the IC50 in data set [1] is 4 µM; in the data set with MRC5, over 50 µM. In addition, in data set [3], the selectivity ratio was over 13. Moreover, the “Ratio IC50” value in data set [2] worked out at 12.

Consider `O=C(OCCCCO)OCCc1ccc(O)c(O)c1`, for which the IC50 in data set [1] was over 10 µM.

For `O=C(OCCCCCCCCOC(=O)OCCc1ccc(OCc2ccccc2)c(OCc2ccccc2)c1)OCCc1ccc(OCc2ccccc2)c(OCc2ccccc2)c1`, the IC50 in data set [1] is 6.2 µM. The “Ratio IC50” value in data set [2] came to 7.7.

With `O=C(OCCCCCCOC(=O)OCCc1ccc(O)c(O)c1)OCCc1ccc(O)c(O)c1`, the IC50 is 2.1 µM in data set [1] and over 50 µM with MRC5. Besides, the selectivity ratio in data set [3] was over 24. Besides, in data set [2], the “Ratio IC50” value was 22.6.

As for `CCCCCCCCOC(=O)OCCc1ccc(O)c(O)c1`, the IC50 in the data set on MRC5 stood at 37.9 µM; in data set [4], 0.5 µM. For the same molecule, in data set [3], the selectivity ratio was found to be 72. Moreover, the “Ratio IC50” value in data set [2] is recorded as 89.6.

As for `O=C(OCCCCO)OCCc1ccc(OCc2ccccc2)c(OCc2ccccc2)c1`, the IC50 in data set [1] is over 10 µM.

Consider `O=C(OCCOC(=O)OCCc1ccc(O)c(O)c1)OCCc1ccc(O)c(O)c1`, for which the half-maximal inhibitory concentration (IC50) in data set [1] was 3.8 µM; with MRC5, over 50 µM. In addition, in data set [3], the selectivity ratio is over 13. The “Ratio IC50” value in data set [2] amounted to 12.6.

For `CCCCCCOC(=O)OCCc1ccc(OCc2ccccc2)c(OCc2ccccc2)c1`, the IC50 in data set [1] is over 10 µM.

For `CCCCCCCCCCCCCCOC(=O)OCCc1ccc(O)c(O)c1`, the figures for the half-maximal inhibitory concentration (IC50) (in data set [1]; in the data set on MRC5) were 1.4 µM and 9.1 µM, respectively. Further, in data set [3], the selectivity ratio came out at 6. In data set [2], the “Ratio IC50” value came out at 33.2.
